ChEMBL document CHEMBL1150123, “Constituents of the twigs of Hernandia ovigera that inhibit the transformation of JB6 murine epidermal cells” (J Nat Prod, 2002)
Values after ≈ are worked out from the molar mass of the structure shown.

How the values were obtained:
[1] = Inhibition of 12-O-tetradecanoylphorbol 13-acetate-induced transformation of mouse JB6 cells after 14 days by soft agar assay; assay type: functional, cell-based
[2] = Cytotoxicity against mouse JB6 cells after 3 days by trypan blue staining; assay type: cell-based; conditions: JB6, 72 h
In short: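 JB6 cells at 1×10^4 cells/mL were preincubated 24 h, then exposed to a range of test-compound concentrations for 3 days. Trypsinized cells were mixed with 0.4% trypan blue, and percent viability was scored microscopically.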

[3] = Ratio of IC50 for mouse JB6 cells to IC50 for inhibition of 12-O-tetradecanoylphorbol 13-acetate-induced transformation of mouse JB6 cells
In short: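 Ratio of two IC50s. The first is trypan blue cytotoxicity: JB6 cells, 24 h preincubation, 3-day exposure. The second is soft-agar transformation: TPA-sensitive P+ JB6 cells in 0.5% agar with TPA plus compound, triplicate wells, 14 days at 37 °C. Colonies of ≥15 cells were counted in three 0.25 cm² areas. Frequency is relative to TPA and 0.1% DMSO controls.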

| IC50 [1] [µg/mL] | Structure (SMILES) | IC50 [2] [µg/mL] | Ratio IC50 [3] |
| --- | --- | --- | --- |
| > 4 | COc1ccc([C@@H]2OC[C@@H]3[C@H]2CO[C@@H]3c2cc(OC)c(OC)c(OC)c2)cc1OC |  |  |
| > 4 | COc1cc([C@@H]2c3c(cc4c(c3OC)OCO4)[C@H](OC(C)=O)[C@H]3COC(=O)[C@@H]23)cc(OC)c1OC |  |  |
| > 4 | COc1cc(C[C@H]2C(=O)OC[C@@H]2Cc2cc(OC)c3c(c2)OCO3)cc(OC)c1OC |  |  |
| > 4 | COc1cc([C@H]2OC[C@H]3[C@@H]2CO[C@@H]3c2cc(OC)c(OC)c(OC)c2)cc(OC)c1OC |  |  |
| > 4 | COc1cc2c(cc1OC)C(=O)N(C)CC2 |  |  |
| > 4 | COc1cc([C@@H]2OC[C@@H]3C(=O)OC[C@@H]32)cc(OC)c1OC [CARUILIGNAN C] |  |  |
| > 4 | COc1cc([C@@H]2OC[C@H]3[C@@H]2CO[C@H]3c2cc(OC)c3c(c2)OCO3)cc(OC)c1OC [DIASESARTEMIN] |  |  |
| 0.4 (≈ 0.896 µM) | COc1cc([C@H]2OC[C@H]3[C@@H]2CO[C@H]3c2cc(OC)c(OC)c(OC)c2)cc(OC)c1OC [EPIYANGAMBIN] | 5.7 (≈ 12.8 µM) | 10 |

| Structure (SMILES) | IC50 [1] [µg/mL] | IC50 [2] [µg/mL] | Ratio IC50 [3] |
| --- | --- | --- | --- |
| COc1cc([C@@H]2c3cc4c(cc3[C@H](OC(C)=O)[C@H]3COC(=O)[C@@H]23)OCO4)cc(OC)c1OC | 0.15 (≈ 0.329 µM) | 1.2 (≈ 2.63 µM) | 10 |
| COc1cc(C[C@H]2C(=O)OC[C@@H]2Cc2ccc3c(c2)OCO3)cc(OC)c1OC | > 4 |  |  |
